Our source for the CC50, inhibition and Kd values is ChEMBL document CHEMBL4184128, “Design, synthesis and biological evaluation of (E)-3,4-dihydroxystyryl 4-acylaminophenethyl sulfone, sulfoxide derivatives as dual inhibitors of HIV-1 CCR5 and integrase” (Bioorg Med Chem, 2017).

Data set [1] in a line: Cytotoxicity against human TZM-bl cells assessed as reduction in cell viability after 2 days by CCK-8 assay. The data set is classed as cell-based. A digest of the protocol:
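TZM-bl cells seeded at 1×10^5 cells/mL and exposed to compound at 1000, 200, 40, 8 and 1.6µM, dissolved in DMSO cell freezing medium. Cells kept at 37°C, 5% CO2, in triplicate wells, with a medium-only control. After 2 days, CCK-8 was added for 3–4 h and A450 was read. Survival % = A450 treated/control ×100. CC50 is the concentration giving 50% cytotoxicity.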

For data set [2], the target named is C-C chemokine receptor type 5 (Homo sapiens) (UniProt P51681). The experiment in a line: Inhibition of CCR5 in human TZM-bl cells infected with HIV1 Bal R5 assessed as antiviral activity by measuring reduction in viral infection at 50 uM pre-incubated with cells followed by viral infection measured after 3 days by luciferase reporter gene assay. The data set is classed as functional, cell-based. The method in brief:
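TZM-bl cells were plated, and medium was replaced after 12 h with compound at 50μM in duplicate wells. HIV-1 Bal (R5) at 200TCID50 was added with DEAE at 10μg/mL final. Plates were incubated 3 days at 37°C, 5% CO2. Luciferase substrate in lysis buffer reacted 2 min at room temperature, protected from light. Inhibition % was taken as the decrease in signal relative to virus control, as the mean of two wells.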

Data set [3] deals with Human immunodeficiency virus type 1 integrase (Human immunodeficiency virus 1, UniProt Q7ZJM1). The data set is described as follows: Binding affinity to HIV1 integrase by surface plasma resonance method. A digest of the protocol:
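IN protein amine-coupled to a CM5 sensor chip (~10000RU) on a Biacore T200. Runs at 25°C in PBST running buffer, flow 30μL/min. Compounds were injected at graded concentrations (200μM, 100μM, 50μM, 25μM, 12.5μM, etc.). Sensorgrams were solvent-corrected and reference flow cell subtracted. KD came from a 1:1 kinetic binding fit.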

In general, CC50 refers to the concentration giving 50% cytotoxicity. One may read the inhibition as the drop in the measured response relative to a control, in per cent. What is called Kd is a measure of binding affinity in units of concentration.

Human immunodeficiency virus type 1 integrase, sequence (Q7ZJM1 whole entry): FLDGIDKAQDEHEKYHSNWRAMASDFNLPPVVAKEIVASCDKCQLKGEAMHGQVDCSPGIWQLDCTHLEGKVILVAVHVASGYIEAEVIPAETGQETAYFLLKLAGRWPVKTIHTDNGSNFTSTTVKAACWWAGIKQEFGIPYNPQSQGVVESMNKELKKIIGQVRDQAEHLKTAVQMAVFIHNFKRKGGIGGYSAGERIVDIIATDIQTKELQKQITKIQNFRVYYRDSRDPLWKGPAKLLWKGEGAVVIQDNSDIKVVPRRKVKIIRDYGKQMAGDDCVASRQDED
C-C chemokine receptor type 5 (Homo sapiens), sequence (P51681 whole entry, looked up): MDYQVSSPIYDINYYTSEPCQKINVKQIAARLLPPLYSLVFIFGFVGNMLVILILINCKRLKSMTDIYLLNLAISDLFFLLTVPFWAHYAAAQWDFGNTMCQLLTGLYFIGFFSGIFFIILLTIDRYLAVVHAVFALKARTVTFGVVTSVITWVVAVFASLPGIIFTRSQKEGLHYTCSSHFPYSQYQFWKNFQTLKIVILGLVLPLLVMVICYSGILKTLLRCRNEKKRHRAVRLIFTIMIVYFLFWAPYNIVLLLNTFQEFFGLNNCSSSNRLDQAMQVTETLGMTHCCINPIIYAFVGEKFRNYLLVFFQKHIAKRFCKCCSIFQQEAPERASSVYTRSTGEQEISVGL

In the case of `CC(=O)Oc1ccc(/C=C/S(=O)(=O)CCc2ccc(NC(=O)c3ccc([N+](=O)[O-])cc3)cc2)cc1OC(C)=O`, in data set [1], the half-maximal cytotoxic concentration (CC50) at 48 h was 160 µM. Also, the inhibition in data set [2] turned out to be 52.2%. With `COc1ccc(C(=O)Nc2ccc(CC[S+]([O-])/C=C/c3ccc(O)c(O)c3)cc2)cc1` (centres undefined), the inhibition in data set [2] turned out to be 34.1%. In the case of `CC(=O)Oc1ccc(/C=C/S(=O)(=O)CCc2ccc(NC(=O)c3ccc(F)cc3)cc2)cc1OC(C)=O`, the CC50 at 48 h in data set [1] was found to be 162 µM. The inhibition in data set [2] was found to be 26.2%. For `COc1ccc(C(=O)Nc2ccc(CCS(=O)(=O)/C=C/c3ccc(OC(C)=O)c(OC(C)=O)c3)cc2)cc1`, in data set [1], the CC50 at 48 h came out at 858 µM. Besides, the inhibition in data set [2] is under 20%. In the same order, the values of `CC(=O)Oc1ccc(/C=C/S(=O)(=O)CCc2ccc(NC(=O)C3CCCCC3)cc2)cc1OC(C)=O` are 169 µM and under 20%. In the case of `CC(=O)Oc1ccc(/C=C/S(=O)(=O)CCc2ccc(NC(=O)c3ccc(C)cc3)cc2)cc1OC(C)=O`, the CC50 at 48 h in data set [1] came to 177 µM. Besides, the inhibition in data set [2] was under 20%. In the case of `O=C(Nc1ccc(CC[S+]([O-])/C=C/c2ccc(O)c(O)c2)cc1)C1CCCCC1` (centres undefined), in data set [2], the inhibition was 52.7%. Take `CC(=O)Oc1ccc(/C=C/S(=O)(=O)CCc2ccc(NC(=O)c3cc(F)cc(F)c3)cc2)cc1OC(C)=O`: the 50% cytotoxic concentration (CC50) at 48 h in data set [1] came to 225 µM. Moreover, the inhibition in data set [2] was under 20%. For the compound `CC(=O)Oc1ccc(/C=C/S(=O)(=O)CCc2ccc(NC(=O)C34CC5CC(CC(C5)C3)C4)cc2)cc1OC(C)=O`, the CC50 at 48 h in data set [1] amounted to 182 µM. In data set [2], the inhibition came to 23.7%. In the same order, the values of `O=C(Nc1ccc(CCS(=O)(=O)/C=C/c2ccc(O)c(O)c2)cc1)c1ccc([N+](=O)[O-])cc1` are 483 µM and 23.4%. As to `O=C(Nc1ccc(CCS(=O)(=O)/C=C/c2ccc(O)c(O)c2)cc1)C12CC3CC(CC(C3)C1)C2`, the CC50 at 48 h in data set [1] amounted to 786 µM. Also, in data set [2], the inhibition is 21.6%. With `O=C(Nc1ccc(CCS(=O)(=O)/C=C/c2ccc(O)c(O)c2)cc1)c1ccccc1`, in data set [1], the CC50 at 48 h was found to be 238 µM. Besides, in data set [2], the inhibition is under 20%. In addition, in data set [3], the equilibrium dissociation constant (Kd) worked out at 160 µM. As for `O=C(Nc1ccc(CCS(=O)(=O)/C=C/c2ccc(O)c(O)c2)cc1)c1ccc(F)cc1`, the CC50 at 48 h in data set [1] is over 1000 µM. The inhibition in data set [2] was under 20%. For the compound `O=C(Cc1cccs1)Nc1ccc(CCS(=O)(=O)/C=C/c2ccc(O)c(O)c2)cc1`, in data set [1], the CC50 at 48 h was 569 µM. In addition, the inhibition in data set [2] is under 20%.

Take `COc1ccc(C(=O)Nc2ccc(CCS(=O)(=O)/C=C/c3ccc(O)c(O)c3)cc2)cc1`: the CC50 at 48 h in data set [1] is over 1000 µM. The inhibition in data set [2] is under 20%.

For `O=C(Nc1ccc(CCS(=O)(=O)/C=C/c2ccc(O)c(O)c2)cc1)C1CCCCC1`, the CC50 at 48 h in data set [1] was 638 µM. In data set [2], the inhibition was 45.9%. In data set [3], this compound came in with a dissociation constant (Kd) of 115 µM. Regarding `Cc1nnc(C(C)C)n1[C@@H]1C[C@H]2CC[C@@H](C1)N2CC[C@H](NC(=O)C1CCC(F)(F)CC1)c1ccccc1` [MARAVIROC], the CC50 at 48 h in data set [1] was over 1000 µM. For `O=C(Nc1ccc(CC[S+]([O-])/C=C/c2ccc(O)c(O)c2)cc1)c1ccccc1` (centres undefined), in data set [1], the CC50 at 48 h is 157 µM. Further, the inhibition in data set [2] amounted to 68.4%. This compound also yielded an equilibrium dissociation constant (Kd) in data set [3] of 142 µM. Regarding `O=C(Nc1ccc(CC[S+]([O-])/C=C/c2ccc(O)c(O)c2)cc1)c1cc(F)cc(F)c1` (centres undefined), the inhibition in data set [2] was 41.8%.

Regarding `O=C(Nc1ccc(CCS(=O)(=O)/C=C/c2ccc(O)c(O)c2)cc1)c1cc(F)cc(F)c1`, the CC50 at 48 h in data set [1] stood at 414 µM. Moreover, in data set [2], the inhibition amounted to 33%. On to `O=C(Nc1ccc(CC[S+]([O-])/C=C/c2ccc(O)c(O)c2)cc1)c1ccc(F)cc1` (centres undefined), for which, in data set [1], the half-maximal cytotoxic concentration (CC50) at 48 h turned out to be 127 µM. Besides, the inhibition in data set [2] worked out at 64.6%. As for `CC(=O)Oc1ccc(/C=C/S(=O)(=O)CCc2ccc(NC(=O)c3ccccc3)cc2)cc1OC(C)=O`, the CC50 at 48 h in data set [1] stood at 108 µM. Moreover, the inhibition in data set [2] is under 20%. This compound came in with an equilibrium dissociation constant (Kd) in data set [3] of 207 µM.

As to `O=C(Nc1ccc(CC[S+]([O-])/C=C/c2ccc(O)c(O)c2)cc1)C12CC3CC(CC(C3)C1)C2` (centres undefined), in data set [2], the inhibition amounted to 64.7%. Take `Cc1ccc(C(=O)Nc2ccc(CCS(=O)(=O)/C=C/c3ccc(O)c(O)c3)cc2)cc1`: in data set [1], the half-maximal cytotoxic concentration (CC50) at 48 h came to 168 µM. Moreover, the inhibition in data set [2] is under 20%. Turning to `CC(=O)Oc1ccc(/C=C/S(=O)(=O)CCc2ccc(NC(=O)Cc3cccs3)cc2)cc1OC(C)=O`, the half-maximal cytotoxic concentration (CC50) at 48 h in data set [1] came to 161 µM. Besides, the inhibition in data set [2] came out at 23%.
